Experimental data reported in ChEMBL document CHEMBL4346665, “Synthesis and evaluation of tetrahydroquinolin-2(1H)-one derivatives as novel anti-pancreatic cancer agents via targeting autophagy” (Eur J Med Chem, 2019).
The source made the active and inactive calls. The calls are words filed in the database; no cut-off is given here.

Assays:
PANC-1 [1] = test: Growth inhibition of human PANC1 cells in nutrient-deprived medium at 10 uM incubated for 24 hrs by MTT assay (reference value: 0.0 +/- 1.9%); type: functional; settings: PANC-1, 24 h
PANC-1 [2] = test: Growth inhibition of human PANC1 cells in nutrient-rich medium at 10 uM incubated for 24 hrs by MTT assay (reference value: 0.0 +/- 3.8%); type: functional; settings: PANC-1, 24 h
PANC-1 [3] = test: Growth inhibition of human PANC1 cells in nutrient-deprived medium incubated for 24 hrs by MTT assay; type: functional, cell-based; settings: PANC-1, 24 h
[4] = Cytotoxicity against mouse NCTC-1469 cells up to 20 uM incubated for 24 hrs by MTT assay; type: cell-based
PANC-1 [5] = test: Inhibition of colony formation in human PANC1 cells in nutrient-deprived medium treated for 24 hrs followed by compound washout and subsequent incubation for 14 days by crystal violet staining based assay; type: functional, cell-based
Procedure, shortened: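 Clonogenic assay of PANC-1 under NDC across several concentrations. Surviving colonies counted, mean ± S.D., n = 3.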

PANC-1 [6] = test: Induction of apoptosis in human PANC1 cells in nutrient-deprived medium assessed as live cells at 5 uM incubated for 24 hrs by Annexin V-FITC/PI double staining based flow cytometric analysis (reference value: 85.75 to 96.8%); type: functional
Procedure, shortened: (§1)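 PANC-1 cells under NDC exposed 24 h at 5.0, 10.0 or 20.0 µM. Annexin V-FITC/PI double staining, flow cytometric quantification of live, early apoptotic, late apoptotic and necrotic fractions. Arctigenin as positive control.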

PANC-1 [7] = test: Induction of apoptosis in human PANC1 cells in nutrient-deprived medium assessed as early apoptotic cells at 5 uM incubated for 24 hrs by Annexin V-FITC/PI double staining based flow cytometric analysis (reference value: 0.22 to 14.25%); type: functional; procedure, shortened: as §1
PANC-1 [8] = test: Induction of apoptosis in human PANC1 cells in nutrient-deprived medium assessed as late apoptotic cells at 5 uM incubated for 24 hrs by Annexin V-FITC/PI double staining based flow cytometric analysis (reference value: 0 to 0.9%); type: functional; procedure, shortened: as §1
PANC-1 [9] = test: Induction of apoptosis in human PANC1 cells in nutrient-deprived medium assessed as necrotic cells at 5 uM incubated for 24 hrs by Annexin V-FITC/PI double staining based flow cytometric analysis (reference value: 0 to 2.8%); type: functional; procedure, shortened: as §1
PANC-1 [10] = test: Induction of apoptosis in human PANC1 cells in nutrient-deprived medium assessed as live cells at 10 uM incubated for 24 hrs by Annexin V-FITC/PI double staining based flow cytometric analysis (reference value: 85.75 to 96.8%); type: functional; procedure, shortened: as §1
PANC-1 [11] = test: Induction of apoptosis in human PANC1 cells in nutrient-deprived medium assessed as early apoptotic cells at 10 uM incubated for 24 hrs by Annexin V-FITC/PI double staining based flow cytometric analysis (reference value: 0.22 to 14.25%); type: functional; procedure, shortened: as §1
PANC-1 [12] = test: Induction of apoptosis in human PANC1 cells in nutrient-deprived medium assessed as late apoptotic cells at 10 uM incubated for 24 hrs by Annexin V-FITC/PI double staining based flow cytometric analysis (reference value: 0 to 0.9%); type: functional; procedure, shortened: as §1
PANC-1 [13] = test: Induction of apoptosis in human PANC1 cells in nutrient-deprived medium assessed as necrotic cells at 10 uM incubated for 24 hrs by Annexin V-FITC/PI double staining based flow cytometric analysis (reference value: 0 to 2.8%); type: functional; procedure, shortened: as §1
PANC-1 [14] = test: Induction of apoptosis in human PANC1 cells in nutrient-deprived medium assessed as live cells at 20 uM incubated for 24 hrs by Annexin V-FITC/PI double staining based flow cytometric analysis (reference value: 85.75 to 96.8%); type: functional; procedure, shortened: as §1
PANC-1 [15] = test: Induction of apoptosis in human PANC1 cells in nutrient-deprived medium assessed as early apoptotic cells at 20 uM incubated for 24 hrs by Annexin V-FITC/PI double staining based flow cytometric analysis (reference value: 0.22 to 14.25%); type: functional; procedure, shortened: as §1
PANC-1 [16] = test: Induction of apoptosis in human PANC1 cells in nutrient-deprived medium assessed as late apoptotic cells at 20 uM incubated for 24 hrs by Annexin V-FITC/PI double staining based flow cytometric analysis (reference value: 0 to 0.9%); type: functional; procedure, shortened: as §1
PANC-1 [17] = test: Induction of apoptosis in human PANC1 cells in nutrient-deprived medium assessed as necrotic cells at 20 uM incubated for 24 hrs by Annexin V-FITC/PI double staining based flow cytometric analysis (reference value: 0 to 2.8%); type: functional; procedure, shortened: as §1
PANC-1 [18] = test: Induction of apoptosis in human PANC1 cells in nutrient-deprived medium incubated for 24 hrs by Annexin V-FITC/PI double staining based flow cytometric analysis; type: functional, cell-based; procedure, shortened: as §1
PANC-1 [19] = test: Antitumor activity against human PANC1 cells xenografted in nude mouse assessed as reduction in tumor size at 20 mg/kg, ip administered daily for 4 weeks post tumor inoculation and observed on day 9; type: functional
Procedure, shortened: (§2)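 PANC-1 xenografts in nude mice. Dosing daily at 5, 10 or 20 mg/kg/day for 30 days, or 30 mg/kg every three days for the gemcitabine reference. Tumor volume from diameters and tumor weight at end of study. Body weight monitored, kidney and liver examined. T1-weighted MRI on day 30 with Gd-DTPA contrast via tail vein. Mean ± S.D., n = 5, vs control group.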

PANC-1 [20] = test: Antitumor activity against human PANC1 cells xenografted in ip dosed nude mouse assessed as reduction in tumor size administered daily for 4 weeks post tumor inoculation and observed on day 21 to 30; type: functional, organism-based; procedure, shortened: as §2
[21] = Toxicity in human PANC1 cells xenografted in nude mouse assessed as mortality at 5 to 20 mg/kg, ip administered daily for 4 weeks post tumor inoculation; type: organism-based; settings: in vivo, 672 h
Procedure, shortened: (§3)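 PANC-1 xenografts in nude mice, 5 per group. Daily injections of 5, 10 or 20 mg/kg for 30 days. Gemcitabine reference arm dosed at 30 mg/kg every three days, compared with untreated controls. Body weight tracked through dosing and deaths recorded. Tumour diameters measured over time and tumours weighed at endpoint. Kidneys and liver examined for lesions.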

[22] = Toxicity in human PANC1 cells xenografted in nude mouse assessed as pathological changes in liver at 20 mg/kg, ip administered daily for 4 weeks post tumor inoculation by hematoxylin and eosin staining based assay; type: organism-based; settings: in vivo, 672 h; procedure, shortened: as §2
[23] = Toxicity in human PANC1 cells xenografted in nude mouse assessed as pathological changes in kidney at 20 mg/kg, ip administered daily for 4 weeks post tumor inoculation by hematoxylin and eosin staining based assay; type: organism-based; settings: in vivo, 672 h; procedure, shortened: as §2
[24] = Toxicity in human PANC1 cells xenografted in nude mouse assessed as change in body weight at 5 to 20 mg/kg, ip administered daily for 4 weeks post tumor inoculation; type: organism-based; settings: in vivo, 672 h; procedure, shortened: as §3
PANC-1 [25] = test: Antitumor activity against human PANC1 cells xenografted in nude mouse assessed as reduction in tumor size at 5 to 20 mg/kg, ip administered daily for 4 weeks post tumor inoculation by Gd-DTPA based T1 weighted MRI analysis; type: functional, organism-based; procedure, shortened: as §2
PANC-1 [26] = test: Induction of autophagy in human PANC1 cells in nutrient-deprived medium assessed as reduction in percentage area of LC3 at 10 uM incubated for 24 hrs by DAPI staining based confocal microscopic analysis; type: functional, cell-based
Procedure, shortened: (§4)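 LC3-transfected PANC-1 cells under NNC, NDC, or NDC plus 10 µM compound. Cells co-labeled for LC3B and DAPI and imaged by confocal microscopy. LC3 puncta number, percentage area and mean intensity quantified.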

PANC-1 [27] = test: Induction of autophagy in human PANC1 cells in nutrient-deprived medium assessed as reduction in mean intensity of LC3 at 10 uM incubated for 24 hrs by DAPI staining based confocal microscopic analysis; type: functional, cell-based; procedure, shortened: as §4
PANC-1 [28] = test: Antitumor activity against human PANC1 cells xenografted in nude mouse assessed as reduction in tumor size at 20 mg/kg, ip administered daily for 4 weeks post tumor inoculation and observed on day 6; type: functional, organism-based; procedure, shortened: as §2
PANC-1 [29] = test: Antitumor activity against human PANC1 cells xenografted in nude mouse assessed as reduction in tumor weight at 20 mg/kg, ip administered daily for 4 weeks post tumor inoculation; type: functional, organism-based; procedure, shortened: as §2
PANC-1 [30] = test: Inhibition of autophagy in human PANC1 cells in nutrient-deprived medium assessed as accumulation of SQSTM1 protein at 10 uM incubated for 1 to 6 hrs by Western blot analysis
PANC-1 [31] = test: Inhibition of autophagy in human PANC1 cells in nutrient-deprived medium assessed as reduction in LC3-2 expression level at 10 uM incubated for 1 to 6 hrs by Western blot analysis
PANC-1 [32] = test: Antitumor activity against human PANC1 cells xenografted in nude mouse assessed as reduction in tumor size at 30 mg/kg, ip administered every 3 days for 4 weeks post tumor inoculation; type: functional, organism-based; procedure, shortened: as §2
PANC-1 [33] = test: Antitumor activity against human PANC1 cells xenografted in nude mouse assessed as reduction in tumor weight at 30 mg/kg, ip administered every 3 days for 4 weeks post tumor inoculation; type: functional, organism-based; procedure, shortened: as §2
[34] = Toxicity in human PANC1 cells xenografted in nude mouse assessed as change in body weight at 30 mg/kg, ip administered every 3 days for 4 weeks post tumor inoculation; type: organism-based; settings: in vivo; procedure, shortened: as §2
[35] = Toxicity in human PANC1 cells xenografted in nude mouse assessed as pathological changes in kidney at 30 mg/kg, ip administered every 3 days for 4 weeks post tumor inoculation by hematoxylin and eosin staining based assay; type: organism-based; settings: in vivo; procedure, shortened: as §2
[36] = Toxicity in human PANC1 cells xenografted in nude mouse assessed as pathological changes in liver at 30 mg/kg, ip administered every 3 days for 4 weeks post tumor inoculation by hematoxylin and eosin staining based assay; type: organism-based; settings: in vivo; procedure, shortened: as §2

SMILES	inhibition at 10 µM (PANC-1 [1]) [%]	inhibition at 10 µM (PANC-1 [2]) [%]	IC50 (PANC-1 [3]) [µM]	Activity (PANC-1 [6]) [%]	Activity (PANC-1 [7]) [%]	Activity (PANC-1 [8]) [%]	Activity (PANC-1 [9]) [%]	Activity (PANC-1 [10]) [%]	Activity (PANC-1 [11]) [%]	Activity (PANC-1 [12]) [%]	Activity (PANC-1 [13]) [%]	Activity (PANC-1 [14]) [%]	Activity (PANC-1 [15]) [%]	Activity (PANC-1 [16]) [%]	Activity (PANC-1 [17]) [%]	further results
CC(C)=CCC/C(C)=C/CC1Cc2c(OCCCNC(=O)c3cccs3)cc(=O)n(CCCO)c2CC1(C)C (stereo unspecified)	72.8	11.5	4.9	38.56	35.35	26	0.09	20.25	41.58	38.03	0.14	1.56	2.34	91.74	4.36	Activity [4]: Non-Toxic; inhibition (PANC-1 [5]): Dose-dependent effect; Activity (PANC-1 [18]): Dose-dependent effect; Activity (PANC-1 [19]): 71.25 mm3; Activity (PANC-1 [20]): Dose-dependent effect; Activity [21]: Non-Toxic; Activity [22]: Non-Toxic; Activity [23]: Non-Toxic; Activity [24]: Non-Toxic; Activity (PANC-1 [25]): Active; Activity (PANC-1 [26]): Active; Activity (PANC-1 [27]): Active; Activity (PANC-1 [28]): inactive; Activity (PANC-1 [29]): Active; Activity (PANC-1 [30]): Active; Activity (PANC-1 [31]): Active
Nc1ccn([C@@H]2O[C@H](CO)[C@@H](O)C2(F)F)c(=O)n1 [GEMCITABINE]	–	–	–	–	–	–	–	–	–	–	–	–	–	–	–	Activity (PANC-1 [32]): Active; Activity (PANC-1 [33]): Active; Activity [34]: Non-Toxic; Activity [35]: Non-Toxic; Activity [36]: Non-Toxic
COc1cc(C[C@H]2C(=O)OC[C@@H]2Cc2ccc(OC)c(OC)c2)ccc1O [ARCTIGENIN]	79.1	66.8	2.2	8.66	1.43	83.08	6.84	4.13	1.03	89.2	5.64	2.23	1.06	90.44	6.29	–
